This is a sample that favours compounds with a hit; in the whole collection about 2% have one here.
Scp1 inh: inhibitors of human Scp-1 phosphatase. Q9GZU7. Recombinant Scp1, phosphopeptide, malachite green phosphate absorbance. inhibition, % at 20 µM. 0.88% of 340,000 active;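 active means inhibition above about 50% at 20 µM, limit read from the data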;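 further: plate controls were DMSO wells with enzyme for no effect and wells lacking enzyme for full effect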
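Times: enzyme reaction 45 min at room temperature, colour 5 min, stabilisation 30 min. Material: SCP-1 catalytic fragment, aa 76-261. Medium: Acidic Tris acetate buffer with magnesium and detergent. Signal: colorimetric free-phosphate detection, absorbance 630 nm. Read-out basis: % inhibition of SCP-1 phosphate liberation. Reagent: Phosphorylated 17-residue peptide substrate.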
DNMT1 inh: inhibitors of human DNMT1. inhibition (reported as % activation of signal), % at 10 µM. P26358. 0.83% of 360,000 active. DNMT1 molecular beacon, Hinp1I cleavage, fluorescence; in the data active means inhibition above about 50%
LMPTP block: blocks human LMPTP phosphatase; 0.22% of 360,000 active; recombinant LMPTP-A, OMFP fluorogenic substrate, fluorescence intensity; inhibition, % at 20 µM; AID 651560;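 active means compounds that cut the enzyme signal by at least half of the control window in the single-dose screen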;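 further: plate controls were DMSO wells with enzyme plus substrate for no effect and substrate without enzyme for full effect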
Target sequence (P24666 whole entry, looked up): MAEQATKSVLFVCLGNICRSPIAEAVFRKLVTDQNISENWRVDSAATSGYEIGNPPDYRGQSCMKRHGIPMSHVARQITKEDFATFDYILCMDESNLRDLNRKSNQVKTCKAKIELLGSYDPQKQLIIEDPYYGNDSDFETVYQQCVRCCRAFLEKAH
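Material: LMPTP-A; amount: 0.625 nM enzyme; doses: single 20 µM dose; times: reaction 50 min, room temperature, dark; technique: fluorescence intensity of OMFP turnover product; benchmarks: no-enzyme and uninhibited controls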
STEP block: blocks human striatal-enriched tyrosine phosphatase | 0.25% of 360,000 active | P54829 | AID 588621 | recombinant STEP, OMFP fluorogenic substrate, fluorescence | inhibition, % at 20 µM;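 active means inhibition at 20 µM, scaled per plate between control wells, above about 37%, limit read from the data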;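 further: 0% = DMSO with enzyme and substrate and 100% = substrate only without enzyme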
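Material: STEP (striatal-enriched tyrosine phosphatase) enzyme, cell-free; Compound dosing: 20 µM single dose in 1% DMSO; Technique: fluorescence read at 480 nm ex / 540 nm em; Times: reaction 20 min, ambient temperature; Medium: 50 mM Bis-Tris pH 6.0 with 2.5 mM DTT and 0.005% Tween 20; Also added: OMFP at 25 µM.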
CSN deneddyl inh: inhibitors of human CSN-mediated cullin deneddylation; Purified CSN, SCF-Nedd8-OG deneddylation, fluorescence polarization; inhibition, % at 12.5 µM; 0.38% of 360,000 active; AID 651999;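 active means pattern-corrected inhibition above about 35%, with an unprinted fluorescence ratio check between 0.5 and 1.5, limit read from the data, passing the limit was not always enough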;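 further: 0% = enzyme with substrate and 100% = substrate without enzyme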
Target sequence (Q92905 whole entry, looked up, one chain of several): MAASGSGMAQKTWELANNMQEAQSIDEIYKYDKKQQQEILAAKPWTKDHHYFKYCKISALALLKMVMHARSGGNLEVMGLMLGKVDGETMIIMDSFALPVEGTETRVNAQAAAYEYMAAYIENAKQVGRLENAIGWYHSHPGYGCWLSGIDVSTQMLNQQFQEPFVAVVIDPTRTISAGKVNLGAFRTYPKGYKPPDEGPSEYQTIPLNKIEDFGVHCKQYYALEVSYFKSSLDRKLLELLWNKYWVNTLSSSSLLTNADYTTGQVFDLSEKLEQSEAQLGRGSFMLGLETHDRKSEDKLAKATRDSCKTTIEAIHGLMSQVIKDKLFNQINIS
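Material: human Csn5 produced in HEK293T cells; Input: enzyme 0.24 nM; Reagent: SCFSkp2-Nedd8OG substrate at 10 nM final; Dosing: 12.5 µM compound; Incubation: 90 min reaction at room temperature; Detection: fluorescence polarization of the substrate; Evaluation: % inhibition of substrate cleavage by Csn5; Control set: substrate-only high control, full reaction low control.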
SUMO1-SIM PPI: SUMO1-SIM interaction modulation | P63165 | SUMO1 binding to a labelled peptide, TR-FRET, 1 h | 0.33% of 360,000 active | inhibition, % at 20 µM; in the data active means inhibition above about 37%
Target sequence (P63165 whole entry, looked up): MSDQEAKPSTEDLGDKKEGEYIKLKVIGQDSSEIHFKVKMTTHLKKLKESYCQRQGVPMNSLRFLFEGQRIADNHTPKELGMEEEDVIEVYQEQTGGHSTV
* = called active by the depositor.

CCn1cc(C(=O)O)c(=O)c2cc(F)c(N3CCN(C(=S)NC(=O)c4cc(OC)cc(OC)c4)CC3)cc21 was read as Scp1 inh 7.0, DNMT1 inh 3.1, LMPTP block 62.6*, STEP block 4.6, CSN deneddyl inh -1.9 and SUMO1-SIM PPI 11.8.
For S=c1[nH]nc(-c2cc(-c3ccccc3)n[nH]2)n1/N=C/c1c(Cl)cccc1Cl the results were Scp1 inh 3.8, DNMT1 inh 27.0, LMPTP block 30.4, STEP block 0.1, CSN deneddyl inh 45.8* and SUMO1-SIM PPI 17.9.
For CCN1C(=O)C(=CC=CN(C)c2ccccc2)SC1=S the results were DNMT1 inh 14.0, LMPTP block 1.4, STEP block -32.5, CSN deneddyl inh 63.9* and SUMO1-SIM PPI -17.4.
For Cc1ccc(CC2(c3ccccc3)NC(=O)NC2=O)cc1 (stereo not drawn) the results were Scp1 inh -2.2, DNMT1 inh -1.6, LMPTP block -0.5, STEP block -4.6, CSN deneddyl inh -2.3 and SUMO1-SIM PPI 5.3.
For Cn1cccc1/C=C1\SC(=S)N(CC(=O)O)C1=O the results were Scp1 inh 6.1, DNMT1 inh 4.1, LMPTP block 3.6, STEP block 3.4, CSN deneddyl inh 49.2* and SUMO1-SIM PPI -32.5.
For CC(C)CN1CCNC(=O)C1CC(=O)NCCCN1CCCc2ccccc21 (stereo not drawn) the results were Scp1 inh -9.0, DNMT1 inh -2.3, LMPTP block 1.6, STEP block -3.2, CSN deneddyl inh -4.6 and SUMO1-SIM PPI -0.9.
Screening O=C(O)c1cc(N2N=C(C(F)(F)F)/C(=C/C=C/c3ccco3)C2=O)ccc1Cl returned Scp1 inh 68.8*, DNMT1 inh 83.9*, LMPTP block 77.6*, STEP block 93.5*, CSN deneddyl inh 39.6 and SUMO1-SIM PPI 104.9*.
For C/C(N)=C(/C#N)C(=O)CSc1nnc(Nc2c(C)cccc2C)s1 the results were Scp1 inh 70.2*, DNMT1 inh 25.9, LMPTP block 9.8, STEP block 1.1, CSN deneddyl inh 0.8 and SUMO1-SIM PPI 10.8.
Screening N#CC1=C(N)n2c(s/c(=C\c3cccs3)c2=O)=C(C#N)C1c1cccs1 (stereo not drawn) returned Scp1 inh 6.6, DNMT1 inh 17.6, LMPTP block 21.7, STEP block 2.0, CSN deneddyl inh 66.2* and SUMO1-SIM PPI 30.9.
`CC(=O)Nc1ccc(OC(=O)c2c(-c3ccccc3Cl)noc2C)cc1` gave Scp1 inh -7.1, DNMT1 inh -4.2, LMPTP block -1.1, STEP block -1.1, CSN deneddyl inh -4.3 and SUMO1-SIM PPI 37.1*.
For Cc1ccc(-c2nc(N3CCN(C)CC3)c3ccccc3n2)cc1 the results were Scp1 inh -0.6, DNMT1 inh 13.0, LMPTP block 3.0, STEP block -2.5, CSN deneddyl inh 2.8 and SUMO1-SIM PPI 3.2.
For COc1ccc(/C=N/NC(=O)c2ccc(COCC(F)(F)C(F)F)cc2)cc1 the results were Scp1 inh -1.3, DNMT1 inh 0.2, LMPTP block -2.2, STEP block -0.7, CSN deneddyl inh -2.4 and SUMO1-SIM PPI 1.8.
Screening CC1(C(=O)NS(=O)(=O)c2cccc(Cl)c2)CCN1C(=O)Cc1ccc(Cl)cc1Cl (stereo not drawn) returned DNMT1 inh -0.1, LMPTP block -1.2, STEP block -2.1, CSN deneddyl inh 3.6 and SUMO1-SIM PPI 5.2.
Screening CC(=O)C1CCC2C3CC=C4CC(SC(=N)N)CCC4(C)C3CCC12C (stereo not drawn) returned Scp1 inh 17.0, DNMT1 inh 4.7, LMPTP block 62.7*, STEP block 4.7, CSN deneddyl inh 1.1 and SUMO1-SIM PPI -54.1.
Screening COc1ccc(S(=O)(=O)c2c(N)n(Cc3ccco3)c3nc4ccccc4nc23)cc1 returned Scp1 inh 49.0, DNMT1 inh 97.9*, LMPTP block 48.5*, STEP block 7.2, CSN deneddyl inh 14.1 and SUMO1-SIM PPI 40.6*.
For Cc1cccc(N2CCN(C(=O)c3cc4c(=O)n(C)c5ccccc5c4n3C)CC2)c1C the results were Scp1 inh -11.7, DNMT1 inh -5.7, LMPTP block 5.0, STEP block 2.5, CSN deneddyl inh 0.2 and SUMO1-SIM PPI 9.5.
For Cc1ccccc1COC(=O)CCC1=NS(=O)(=O)c2ccccc2N1 the results were Scp1 inh -3.8, DNMT1 inh 1.4, LMPTP block -1.2, STEP block -2.4, CSN deneddyl inh 1.6 and SUMO1-SIM PPI -4.2.
Screening N#C/C(=C\c1ccc(O)c(O)c1)C(=O)c1ccc(O)c(O)c1 returned Scp1 inh 1.3, DNMT1 inh 14.7, LMPTP block 16.7, STEP block 2.0, CSN deneddyl inh 167.2 and SUMO1-SIM PPI -32.3.
For O=C(c1cnc(Cc2c[nH]c3ccccc23)c(I)c1)N1CCCCC1 the results were DNMT1 inh -8.2, LMPTP block 0.2, STEP block 1.5, CSN deneddyl inh 1.9 and SUMO1-SIM PPI 0.6.
`CN(C)S(=O)(=O)c1cccc(-c2nnc(SCC(=O)NCCCCCC(=O)O)n2-c2ccc(F)cc2)c1` gave Scp1 inh 17.1, DNMT1 inh 3.5, LMPTP block 1.9, STEP block -0.6, CSN deneddyl inh 0.3 and SUMO1-SIM PPI 6.0.
For O=C(COC(=O)c1ncc(Cl)c(Cl)c1Cl)NCCc1ccccc1 the results were Scp1 inh 1.6, DNMT1 inh 0.6, LMPTP block 1.4, STEP block -0.8, CSN deneddyl inh -1.9 and SUMO1-SIM PPI 1.4.
`CCC(=O)OCC(=O)c1cc(C)n(-c2ccc(Br)cc2)c1C` gave Scp1 inh -0.7, DNMT1 inh 1.1, LMPTP block -0.2, STEP block 7.0, CSN deneddyl inh -4.1 and SUMO1-SIM PPI 6.1.
`O=C(Nc1cccc([N+](=O)[O-])c1)c1cc2ccccc2cc1O` gave Scp1 inh 88.8*, DNMT1 inh 1.6, LMPTP block 3.7, STEP block 4.7, CSN deneddyl inh 11.4 and SUMO1-SIM PPI 32.5.
O=C1CCN2C=Nc3cccc4ccc1c2c34 was read as Scp1 inh -10.4, DNMT1 inh 75.6*, LMPTP block -4.5, STEP block -67.6, CSN deneddyl inh -73.0 and SUMO1-SIM PPI 2.4.
Cc1ccc2c(c1)[nH]c1c(=O)n(Cc3ccco3)cnc12 was read as Scp1 inh -7.4, DNMT1 inh 1.0, LMPTP block -1.3, STEP block 2.3, CSN deneddyl inh 0.8 and SUMO1-SIM PPI 16.2.
`CCN(CC)C(=O)C1=C(C)N(Cc2ccc(OC)cc2)C(=O)C(CC(=O)NCCc2ccccn2)C1` (stereo not drawn) gave DNMT1 inh 5.9, LMPTP block -0.6, STEP block -3.9, CSN deneddyl inh 85.3* and SUMO1-SIM PPI 2.9.

Screening results deposited in PubChem by Sanford-Burnham Center for Chemical Genomics.
